# C8 TRAIL sens – sensitizes caspase-8 expressing cells to TRAIL. NB7+C8 cells + TRAIL, ATPlite viability luminescence. inhibition (viability loss, TRAIL sensitization), % at 10 µM. 360,000 compounds, 1% hits;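 active = compounds causing at least 50% loss of cell viability in the single-dose screen, relative to plate controls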
# FLuc inhib CS – inhibits firefly luciferase, flagging false hits in luciferase inhibition screens. P08659. ATPLite firefly luciferase biochemical luminescence, 10 min. inhibition, % at 10 µM. 200,000 compounds, 1.5% hits. AID 1006;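 active = inhibition above about 50% when tested at 10 µM, limit read from the data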
# Target sequence (P08659 whole entry, looked up): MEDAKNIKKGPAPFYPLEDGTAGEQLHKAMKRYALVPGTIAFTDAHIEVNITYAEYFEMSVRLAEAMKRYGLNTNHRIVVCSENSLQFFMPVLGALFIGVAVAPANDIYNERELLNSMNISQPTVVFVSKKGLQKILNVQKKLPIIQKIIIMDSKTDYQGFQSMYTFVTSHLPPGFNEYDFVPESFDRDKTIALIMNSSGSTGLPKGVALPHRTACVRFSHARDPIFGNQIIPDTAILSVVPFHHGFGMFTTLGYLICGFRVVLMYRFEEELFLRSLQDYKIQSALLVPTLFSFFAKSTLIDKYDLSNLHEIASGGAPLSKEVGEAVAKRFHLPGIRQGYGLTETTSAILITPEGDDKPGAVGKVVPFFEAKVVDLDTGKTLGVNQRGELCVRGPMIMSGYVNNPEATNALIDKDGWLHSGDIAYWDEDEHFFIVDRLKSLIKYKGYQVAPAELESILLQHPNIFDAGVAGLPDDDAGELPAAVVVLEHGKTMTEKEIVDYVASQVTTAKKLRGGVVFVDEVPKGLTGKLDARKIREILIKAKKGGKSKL
# PPC-1+TRAIL kill – kills PPC-1 cancer cells in the presence of TRAIL | PPC-1 cells + TRAIL, ATPLite viability luminescence | cell killing (% activity), % at 4 µM or 5 µM | 220,000 compounds, 0.41% hits | AID 1443;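 active = cell killing above 50% in the first pass at 4 µM, then a duplicate retest at 5 µM averaging 50% or more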;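 note: plate controls were cells with TRAIL plus DMSO for no effect and medium-only wells lacking cells for full effect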
# FLuc act counter – affects firefly luciferase, flagging false hits in luciferase stimulation screens; P08659; ATPlite luciferase biochemical, luminescence, 10 min; 0 = ATP-free wells, 1 = DMSO control; activation factor at 10 µM; 200,000 tested, under 10 active; AID 1027;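 active = luciferase activation factor, scaled between plate controls, of at least 2 with compound at 10 µM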
#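 Assay system: Luciferase/luciferin detection reagent, cell-free biochemical luciferase assay / Read-out: luciferase activation / Benchmarks: No-ATP low control, compound-free enzyme-plus-ATP high control / Medium: PBS buffer for ATP / Detection: luminescence measurement of luciferase light output / Schedule: 10 min at ambient temperature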
# HSP90 inh – HSP90 refolding inhibition in rabbit reticulocyte lysate; luciferase refolding luminescence, 3 h; inhibition, % at 5.6 µM; 290,000 compounds, 0.91% hits;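 active = inhibition above the screen-wide mean plus 3 SD, computed separately per campaign, cut at about 16% in these data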;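 note: 0% = DMSO wells and 100% = 60 µM geldanamycin wells; inhibitors lower the luminescence because luciferase stays unfolded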
# HSP90 inh confirm – confirmation of HSP90 inhibitors | rabbit reticulocyte lysate, luciferase refolding luminescence, 3 h | 2,300 compounds, 64% hits | shares compounds with HSP90 inh | inhibition, % at 5.9 µM; in the data active = inhibition above about 18%;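 note: 0% = vehicle wells and 100% = reference inhibitor wells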
# luciferase ctr – blocks native firefly luciferase in HSP90 counter-screen; purified native firefly luciferase, luminescence; inhibition, % at 5.9 µM; shares compounds with HSP90 inh; 2,300 compounds, 48% hits;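 active = inhibition above the mean inhibition of all tested sample wells plus 3 SD, cut at about 10% in these data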;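 note: 0% = DMSO with luciferase and 100% = wells lacking luciferase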
# * hit, by the source's call; . = no result shown. This is a sample that favours compounds with a hit; in the whole collection about 2% have one here.
SMILES,C8 TRAIL sens,FLuc inhib CS,PPC-1+TRAIL kill,FLuc act counter,HSP90 inh,HSP90 inh confirm,luciferase ctr
CCOc1ccccc1NC(=O)CSc1nc(=O)n(CCCN2CCOCC2)c2c1CCCC2,-12.6,.,.,.,.,.,.
CCOC(=O)C1(C)CCN1C(=O)c1ccc2ccccc2c1 (centres undefined),-8.1,.,.,.,.,.,.
NC(C(=O)O)C1CC(Cl)=NO1 (centres undefined),.,-6.9,8.3,1.1,-0.1,.,.
Cc1ccc(Cl)cc1Nc1nc(-c2sc(NC(=O)c3ccccc3)nc2C)cs1,.,-2.0,23.7,1,57.3*,46.4*,-18.6
CCOc1ccc(C(=O)O/N=C(\N)c2ccccn2)cc1,92.6*,.,.,.,82.3*,81.7*,91.2*
COc1ccc(C(=O)O/N=C(\N)c2ccccn2)c(OC)c1,62.2*,.,45.0,.,42.5*,11.1,2.5
COCC1CCN(Cc2c(C(=O)N3CCOCC3)nc3c(C)cccn23)C1 (centres undefined),-13.8,.,.,.,.,.,.
CC(C)Oc1cccc(C(=O)Nc2ccc(CN3CCOCC3)cc2)c1,8.6,7.0,27.2,0.9,3.6,.,.
Cc1ccc(C(=O)O/N=C(\N)c2ccccn2)cc1,94.8*,.,.,.,77.7*,85.9*,94.0*
Clc1ccc(-n2ncc3c(N4CCCC4)ncnc32)cc1,55.2*,75.0*,48.9,0.3,30.8*,61.8*,58.5*
Cc1ccc(N2C(=O)CN(Cc3ccccc3)C2=S)cc1C,23.1,.,.,.,0.2,.,.
COc1ccc(CCN(C)C2CCCN(C(=O)Cn3cnnn3)C2)cc1OC (centres undefined),7.3,.,.,.,-1.4,.,.
CCCc1ccc(-c2ccc(F)c(N)c2)nc1,69.2*,89.5*,38.3,0.1,53.4*,76.7*,68.5*
O=C(O)c1cc2nccc(-c3ccc(F)cc3)n2n1,-15.0,-4.9,22.0,1,-6.9,.,.
CCc1ccc2oc(-c3ccc(OC)cc3)cc(=Nc3cccc(C(=O)O)c3)c2c1,16.6,51.3*,49.1,0.5,24.4*,9.5,3.1
Cc1ccccc1NC(=O)CSc1ccc(-c2ccc(-n3cccn3)cc2)nn1,34.9,.,.,.,.,.,.
COCCCNC(=O)c1cc(S(=O)(=O)N2CCC3(CC2)OCCO3)ccc1F,-0.8,.,.,.,.,.,.
CC(=O)Nc1nc2nc(-c3ccccc3)cc(-c3ccccc3)n2n1,-6.2,-0.1,11.9,1,-2.8,.,.
COc1cc(C2C(C#N)=C(N)Oc3n[nH]c(-c4cccs4)c32)cc(OC)c1O (centres undefined),-8.7,0.6,12.9,1,23.8*,-2.8,-6.9
CN(C)c1ccc(/C=C/C(=O)c2c(O)c3ccccc3oc2=O)cc1,5.7,.,-8.6,.,5.5,.,.
O=C(O)c1ccc(N=NN2CCCCCC2)cc1,3.3,4.6,4.1,1,20.9*,42.4*,11.7*
CCOC(=O)CCCCC1C(CCCC(=O)OCC)C=NN1C (centres undefined),4.6,.,.,.,.,.,.
CC(=O)c1c(C)[nH]c(C(=O)NC(C)c2ccccc2)c1C (centres undefined),0.1,-1.2,18.5,1,7.5,.,.
COc1cc(OC)c(OC)cc1/C=C/c1cc(C(=O)O)c2ccccc2n1,22.1,38.7,4.6,0.6,0.7,.,.
CN1CCN(Cc2cc(Cl)c3cccnc3c2OC(=O)c2cccs2)CC1,7.5,-7.7,21.1,1.1,-1.8,.,.
SMILES,C8 TRAIL sens,FLuc inhib CS,PPC-1+TRAIL kill,FLuc act counter,HSP90 inh,HSP90 inh confirm,luciferase ctr
O=C(/C=C/c1ccccc1)Nc1cc(NC(=O)/C=C/c2ccccc2)cc(C(=O)O)c1,-2.1,.,.,.,32.2*,41.0*,9.6*
Cc1cccc(C(=O)O/N=C(\N)c2ccccn2)c1,86.7*,.,.,.,61.3*,60.6*,82.6*
Cc1oc(-c2ccc(-c3ccccc3)cc2)nc1CN1CCN(CC(=O)N(C)C)CC1,1.7,38.9,0.2,0.6,67.3*,79.0*,18.2*
CCC(=O)Nc1nc(C)c(-c2csc(Nc3ccc(S(=O)(=O)Nc4cc(C)on4)cc3)n2)s1,.,-3.9,11.7,1,4.5,.,.
Cn1nnc(NC(=S)NC(=O)c2cc(Cl)ccc2Cl)n1,-9.8,.,.,.,6.7,.,.
Cc1ccc(NC(=O)c2cc(-c3cc(Cl)ccc3C)n[nH]2)cc1NS(C)(=O)=O,21.0,.,.,.,.,.,.
O=C(Nc1cccc(-c2cn3c(n2)SCC3)c1)c1ccc2ccccc2n1,15.7,32.5,14.7,0.7,50.4*,30.8*,-1.1
CC(=O)Nc1ccc(/C=C2\Sc3ccccc3C2=O)cc1,-3.3,.,4.7,.,-1.1,.,.
Cn1cc(CN2CCCC(C(=O)Nc3cccc(-c4cc5ccccc5[nH]4)c3)C2)cn1 (centres undefined),4.0,.,.,.,22.7*,6.9,-11.2
CCc1nnc(N/N=C/c2ccccc2Cl)n1N,7.1,-5.7,9.4,1.1,71.9*,1.6,-2.2
CCOc1ccc2nc(NC(=O)c3cnccn3)sc2c1,44.4,45.9,22.5,0.5,-1.6,.,.
Cc1cc(C(=O)Nc2ccccn2)cs1,14.6,56.7*,29.1,0.4,24.9*,16.3*,4.5
COc1ccc(OCc2cccc(C(=O)NN)c2)cc1,33.5,30.0,26.1,0.7,43.9*,54.1*,30.3*
O=C1C(Cl)=C(NCc2cccnc2)C(=O)c2ccccc21,80.0*,.,.,.,18.2*,4.8,-3.3
COc1ccc(OCc2cccc(C(=O)Nn3cc([N+](=O)[O-])cn3)c2)cc1,27.7,69.6*,37.0,0.3,18.4*,61.9*,27.5*
COc1ccc(-c2nnc(-c3cc4ccccc4oc3=O)o2)cc1,-4.4,5.0,16.1,0.9,-3.1,.,.
CC(=O)Nc1cccc(-c2csc(Nc3ccccn3)n2)c1,22.0,31.1,39.4,0.7,19.0*,8.8,-10.2
COCC(=O)Nc1ccc(N2CCN(c3ccccc3)CC2)c(F)c1,-4.5,.,.,.,27.4*,-7.3,-12.6
O=C(Cn1nnc(-c2cccs2)n1)NCc1ccccc1,-3.5,-5.3,30.7,1.1,55.5*,-2.7,-8.7
CC(=O)/C(=C/N(C)C)Sc1ccc(C)cc1,3.5,-6.9,-11.7,1.1,2.8,.,.
NC(=O)c1c(NC(=O)c2ccc([N+](=O)[O-])o2)sc2c1CCCC2,-27.8,.,.,.,2.2,.,.
CN(C)c1ccc(/C=N/Nc2nc3ccccc3o2)cc1,48.1,.,.,.,45.3*,63.1*,62.0*
COC(=O)c1ccc(NC(=O)c2cccc(C)c2)cc1,8.4,.,.,.,-1.6,.,.
CN(C)c1ccc(/C=C/c2nc3ccccc3c(=O)[nH]2)cc1,90.9*,.,.,.,58.8*,75.8*,72.8*
CC(C)c1ccc(C(=O)NC2=NCCS2)cc1,69.8*,83.5*,46.4,0.2,17.6*,42.3*,38.1*
CC(C)OC(=O)c1ccc2ccc(-c3ccccc3)nc2c1,32.9,.,.,.,.,.,.

# From PubChem BioAssay
